# Screening results (PubChem)
# M5 ag = agonists of human muscarinic M5 receptor (CHRM5); CHO-K1 hM5 cells, Fluo-8 calcium fluorescence; 0% DMSO wells, 100% maximal acetylcholine response; activation, % at 3 µM; hit rate 0.19% among 360,000;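 active = activation above the run's mean over test compounds plus 3 SD, cut at about 23% in these data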;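 also: signal is peak over basal fluorescence ratio across the kinetic read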
# M4 PAM = potentiates acetylcholine response at human M4 receptor. P08173. CHO-K1 hM4/Gqi5, Fluo-8 calcium fluorescence, ACh EC20; 0% = ACh EC20, 100% = maximal ACh. activation, % at 3 µM. hit rate 0.4% among 360,000. AID 624126;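 active = activation above its plate's cutoff, the mean activation of sample wells plus 3 SD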
# Target sequence (P08173 whole entry, looked up): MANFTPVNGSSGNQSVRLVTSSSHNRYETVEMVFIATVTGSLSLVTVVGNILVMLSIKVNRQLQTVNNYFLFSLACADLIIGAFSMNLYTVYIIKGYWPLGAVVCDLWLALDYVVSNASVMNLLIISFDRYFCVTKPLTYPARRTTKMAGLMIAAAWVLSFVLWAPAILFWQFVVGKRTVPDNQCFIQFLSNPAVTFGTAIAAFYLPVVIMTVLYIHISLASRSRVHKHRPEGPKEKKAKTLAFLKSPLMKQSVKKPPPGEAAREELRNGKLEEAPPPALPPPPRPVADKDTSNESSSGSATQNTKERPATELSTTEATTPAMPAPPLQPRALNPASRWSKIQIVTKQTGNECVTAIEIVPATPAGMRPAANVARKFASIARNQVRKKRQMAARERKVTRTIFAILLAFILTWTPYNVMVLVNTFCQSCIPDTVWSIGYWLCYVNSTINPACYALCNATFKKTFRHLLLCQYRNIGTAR
# CHRM5 PAM = CHRM5 positive allosteric modulation; P08912; CHO-K1 hM5, Fluo-8 calcium, ACh EC20 PAM; 0% = ACh EC20, 100% = ACh EC100; activation, % at 3 µM; hit rate 0.3% among 360,000; AID 624038;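 active = activation above the run cutoff, the mean activation of all test compounds plus 3 SD, cut at about 18% in these data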
#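 Replicates: One well per compound, no replicates | System: Human M5 receptor in CHO-K1 cells | Benchmarks: Low control EC20 acetylcholine (0%), high control EC100 acetylcholine (100%) | Probe or stimulus: Acetylcholine, EC20 level | Times: Fluo-8 loading 80 min at 37 °C plus 30 min room temperature | Signal: Intracellular calcium via Fluo-8 fluorescence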
# CHRM4 agonist = CHRM4 agonism in calcium assay | hit rate 0.14% among 360,000 | activation, % at 3 µM | P08173 | CHO-K1 hM4/Gqi5, Fluo-8 calcium fluorescence; vehicle 0%, full acetylcholine response 100%;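 active = activation above the run mean over all test wells plus 3 SD, cut at about 32% in these data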;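 also: peak over basal fluorescence ratio per well then scaled between controls; 0% = DMSO wells and 100% = acetylcholine at EC100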
# M4 antag = antagonists of human muscarinic M4 receptor (CHRM4). hit rate 0.73% among 360,000. CHO-hM4 cells, ACh EC80, Fluo-8 calcium fluorescence. inhibition, % at 3 µM. AID 624125. P08173;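 active = inhibition above its plate's cutoff, the mean inhibition of sample wells plus 3 SD, cut at about 27% in these data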;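 also: 0% = acetylcholine EC80 with DMSO and 100% = DMSO without agonist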
# M5 antag = CHRM5 antagonism in calcium assay. P08912. CHO-hM5 cells, Fluo-8 calcium fluorescence, ACh EC80. inhibition, % at 3 µM. hit rate 0.59% among 360,000. AID 624040;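 active = inhibition above a per-plate cutoff, the mean of that plate's test compounds plus 3 SD, cut at about 27% in these data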;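 also: 0% = acetylcholine EC80 with DMSO and 100% = DMSO without agonist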
# * = called active by the depositor; ! = repeats disagree. This is a sample that favours compounds with a hit; in the whole collection about 1.9% have one here.
SMILES,M5 ag,M4 PAM,CHRM5 PAM,CHRM4 agonist,M4 antag,M5 antag
Cc1cc(N2C(=O)c3ccc(C(=O)Nc4ccccc4O)cc3C2=O)no1,-5,2,-5,0,-2,28*
CC1(C(=O)NC(=S)NNC(=O)c2ccncc2)CCCCC1,9,-4,-12,44*,-14,1
CCCCn1c(N)c(N(CCC(C)C)C(=O)C2CC(=O)N(Cc3ccc(C)cc3)C2)c(=O)[nH]c1=O (stereo not drawn),1,28*,3,1,-11,3
CC(Nc1ccc(Br)cc1)C(=O)NC(=O)NC1CCCCC1 (stereo not drawn),0,6,5,2,-9,2
CCNc1nc(=S)nc(NC(C)C)[nH]1,2,11,18*,0,-2,-8
CC(C)CN(C(=O)CSc1nc2ccccc2o1)c1c(N)n(Cc2ccccc2)c(=O)[nH]c1=O,1,7,6,1,-17,5
O=C(NCC1CCCO1)c1cccs1 (stereo not drawn),4,36*,2,1,6,-6
CN(CC(=O)Nc1ccc(F)cc1)C(=O)COC(=O)c1cc(Br)c(Br)s1,2,-6,-5,5,-8,8
Cc1nn(-c2ccc(C(=O)O)cc2)c(N)c1-c1ccccc1,-4,-3,-1,0,-7,4
CC(C)(C)S(=O)(=O)c1cnc(N2CCCCC2)nc1N,-3,-18,-2,0,5,6
O=C(CCCN1CCC(c2ccccc2)C1)c1ccc2c(c1)OCCO2 (stereo not drawn),-5,-15,-9,4,27*,11
CCOC(=O)C1=C(C)N=C2c3ccccc3C(=O)C2C1c1ccc(Cl)cc1 (stereo not drawn),-2,-7,-3,6,6,0
COC(=O)c1ccc(CN2CCN(C3CCCC3)C(CCO)C2)cc1 (stereo not drawn),-10,-21,-8,1,77*,-2
O=C1c2cccc3c([N+](=O)[O-])ccc(c23)C(=O)N1c1nccs1,-5,-12,-8,-2,36*,16
O=C(Nc1nncs1)C1CCCC1,6,-2,19*,1,-8,-9
CCC1(c2ccccc2)NC(=O)N(CC(=O)Nc2ccccc2C(=O)N2CCCCC2)C1=O (stereo not drawn),4,-3,-6,0,3,9
COc1ccc(/C=C/CN2CCCC(CCC(=O)NCc3ccc(F)c(F)c3)C2)cc1 (stereo not drawn),-10,-22,-12,2,71*,7
Cc1ccc(/C=C/C(=O)Nc2ccc(S(=O)(=O)Nc3ncccn3)cc2)cc1,6,6,26*,2,-6,-14
COC(=O)c1ccc2c(c1)C(C)(C)C(/C=C/c1ccc(O)cc1)=[N+]2C,22,-9,5,7,14,9
COc1ccc(C)c2sc(N(CCCN(C)C)C(=O)c3ccc4c(c3)OCCO4)nc12,-8,67*,-26,27,54*,8
CC1=CC2=NC(=O)/C(=C/c3coc4ccc(Cl)cc4c3=O)C(=N)N2O1,83*,-14,-29,45*,23,41*
CC(C)CNC(=O)C1(C)CCCN1C(=O)c1csnn1 (stereo not drawn),-1,10,7,0,-2,14
Cc1ccc(C)c(N2N=C(C(=O)N(CC(C)C)c3c(N)n(Cc4ccccc4)c(=O)[nH]c3=O)CCC2=O)c1,-2,0,5,1,-2,-11
CCOC(=O)C1CCN(CCC(=O)Nc2ccc(C)c(C)c2)CC1,-4,-3,5,2,1,6
CC(=O)NCCC(=O)Nc1nc(-c2c[nH]c3ccccc23)cs1,-1,16*,1,1,-20,-6
SMILES,M5 ag,M4 PAM,CHRM5 PAM,CHRM4 agonist,M4 antag,M5 antag
COC(=O)C1=C(C)NC2=C(C(=O)C(C(=O)OC)C(c3ccc(OC)cc3)C2)C1c1ccccn1 (stereo not drawn),-2,-2,37*,5,-19,3
CCCCn1c(N)c(N(CCC(C)C)C(=O)COC(=O)c2ccc3ccccc3c2)c(=O)[nH]c1=O,2,23*,6,1,-18,-10
Cn1c(-c2ccccc2)c(C#Cc2ccc(N)cc2)c2ccccc21,-4,-8,-20,-2,-4,13
CC(C)(C)NC(=O)NC(=O)COC(=O)C1=COCCO1,2,10,36*,0,9,-3
CC(=O)c1c(C)[nH]c(C(=O)CN2C(=O)NC(C)(c3ccc(C)cc3)C2=O)c1C (stereo not drawn),46*,7,-8,36*,-1,19
Cc1c(CNC(=O)C2CCC(=O)N(CCc3ccccc3)C2)cnn1C (stereo not drawn),-3,21*,2,0,-3,12
Cn1c(Cc2ccccc2)nnc1SCc1nc2ccccc2c(=O)[nH]1,0,5,7,2,-9,-9
COC(C#CCCN(C)C)(c1ccccc1)c1ccccc1,-8,-18,-19,1,35*,94*
CCOC(=O)c1cnc2ccc(Br)cc2c1NCCCN1CCOCC1,-2,40*,3,13,14,9
O=C1CSC(c2ccccn2)N1c1ccccc1 (stereo not drawn),-1,10,3,1,0,1
Cc1cc(Oc2cc(N)cc([N+](=O)[O-])c2)ccc1Cl,-4,-2,-1,-1,0,4
C[C@@]12C(=O)Nc3ccc(Br)cc3C(=O)N1[C@H]1c3ccccc3OC[C@@H]1[C@@H]2c1ccccc1,3,-9,-21,2,35*,15
CC(=O)c1c(C)[nH]c(C(=O)C(C)Sc2nnc(NC3CC3)s2)c1C (stereo not drawn),9,-5,-12,11,-16,-2
COc1ccc(CNC(=O)[C@@H](C)NC(=O)C2CCN(C(=O)[C@@H](N)CCSC)CC2)cc1,1,5,0,0,4,1
CCC(=O)N(Cc1ccco1)c1nc(-c2ccc(OC)cc2)cs1,-2,-4,-2,-1,3,1
CCN(CC)CCN(Cc1cc2cc3c(cc2[nH]c1=O)OCO3)C(=S)NCCOC,1,-4,1,0,-5,-6
CCCn1c(N)c(C(=O)CN(C)CC(=O)Nc2ccccc2C(F)(F)F)c(=O)[nH]c1=O,3,2,0,1,-1,4
COC(=O)c1ccc(CNC(=O)c2ccc(S(=O)(=O)N(C)c3ccccc3OC)cc2)cc1,3,-11,-20,24,8,4
COc1ccc(NC(=O)c2[nH]ncc2[N+](=O)[O-])cc1,0,1,18*,0,-1,-9
